Experimental findings from ChEMBL document CHEMBL1144541, “Antinociceptive and antiinflammatory activities and QSAR studies on 2-substituted-4,5-diphenyl-1H-imidazoles” (2007) are described below.

For one test, the system named is Mus musculus. Nature of the test: Antinociceptive activity in ip dosed Swiss albino mouse assessed as latency time after 30 mins by hot plate method. In kind it is functional. Put shortly: (§1)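 Swiss albino mice (20–25 g) were housed 7 days at 30 ± 1 °C before testing, in groups of six. Compounds were given ip at 9.5–12.58 mg/kg as a 0.2% Tween suspension. Mice were placed on a 55 ± 0.5 °C hot plate before dosing and at 15, 30, 60 and 120 min after dosing, with a 15 s cut-off. Significance was assessed by Student's t test.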
For orientation: Thermal pain tests record how soon the animal reacts.
For `c1ccc(-c2nc(-c3ccccc3)c(-c3ccccc3)[nH]2)cc1`, the Activity amounted to 5.28 s.
For `Clc1ccccc1-c1nc(-c2ccccc2)c(-c2ccccc2)[nH]1`, the Activity worked out at 6.25 s.
In the case of `Nc1ccc(-c2nc(-c3ccccc3)c(-c3ccccc3)[nH]2)cc1`, the Activity stood at 7.01 s.
As to `Cc1ccccc1-c1nc(-c2ccccc2)c(-c2ccccc2)[nH]1`, the Activity was determined as 4.67 s.
Still for that read-out and setting: under `Clc1cccc(-c2nc(-c3ccccc3)c(-c3ccccc3)[nH]2)c1` stands 6.18 s.
The same measure, in the same setting: the figure for `O=[N+]([O-])c1ccc(-c2nc(-c3ccccc3)c(-c3ccccc3)[nH]2)cc1` is 4.66 s.

The subject of a further test is Mus musculus. Nature of the test: Antinociceptive activity in ip dosed Swiss albino mouse assessed as latency time after 120 mins by tail flick method. In kind it is functional. Put shortly:
(§2)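 Swiss albino mice (20–25 g) received compounds ip at 9.5–12.58 mg/kg in 0.2% Tween suspension. Tail-flick latency to radiant heat was measured, with stimulus intensity set to give a 3–4 s baseline. Readings were taken just before injection and at 15, 30, 60 and 120 min after. Significance was assessed by Student's t test.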
With `c1ccc(-c2nc(-c3ccccc3)c(-c3ccccc3)[nH]2)cc1`, the Activity was 5.78 s.
On the same count and under the same terms, under `Clc1ccccc1-c1nc(-c2ccccc2)c(-c2ccccc2)[nH]1` stands 8.85 s.
Still for that read-out and setting: under `Nc1ccc(-c2nc(-c3ccccc3)c(-c3ccccc3)[nH]2)cc1` stands 10.05 s; under `Cc1ccccc1-c1nc(-c2ccccc2)c(-c2ccccc2)[nH]1`, 5.52 s; under `Clc1cccc(-c2nc(-c3ccccc3)c(-c3ccccc3)[nH]2)c1`, 8.18 s.
The same measure, in the same setting: under `O=[N+]([O-])c1ccc(-c2nc(-c3ccccc3)c(-c3ccccc3)[nH]2)cc1` stands 5.13 s.

The next test relates to Mus musculus. Nature of the test: Antinociceptive activity in ip dosed Swiss albino mouse assessed as latency time by hot plate method. In kind it is functional. Put shortly:
as §1
As to `c1ccc(-c2nc(-c3ccccc3)c(-c3ccccc3)[nH]2)cc1`, the Activity is on record as 4.63 s.
On to `Clc1ccccc1-c1nc(-c2ccccc2)c(-c2ccccc2)[nH]1`, for which the Activity is given as 4.67 s.
As to `Nc1ccc(-c2nc(-c3ccccc3)c(-c3ccccc3)[nH]2)cc1`, the Activity is on record as 4.48 s.
For the compound `Cc1ccccc1-c1nc(-c2ccccc2)c(-c2ccccc2)[nH]1`, the Activity amounted to 4.5 s.
For the compound `Clc1cccc(-c2nc(-c3ccccc3)c(-c3ccccc3)[nH]2)c1`, the Activity amounted to 4.68 s.
Same read-out and setting: the figure for `O=[N+]([O-])c1ccc(-c2nc(-c3ccccc3)c(-c3ccccc3)[nH]2)cc1` is 4.37 s.

The test system of a further test is Mus musculus. Kind of test: Antinociceptive activity in ip dosed Swiss albino mouse assessed as latency time after 60 mins by hot plate method. In kind it is functional. Summed up:
as §1
As to `c1ccc(-c2nc(-c3ccccc3)c(-c3ccccc3)[nH]2)cc1`, the Activity is 6.07 s.
Same read-out and setting: under `Clc1ccccc1-c1nc(-c2ccccc2)c(-c2ccccc2)[nH]1` stands 8.2 s; under `Nc1ccc(-c2nc(-c3ccccc3)c(-c3ccccc3)[nH]2)cc1`, 8.25 s.
Still for that read-out and setting: under `Cc1ccccc1-c1nc(-c2ccccc2)c(-c2ccccc2)[nH]1` stands 4.79 s; under `Clc1cccc(-c2nc(-c3ccccc3)c(-c3ccccc3)[nH]2)c1`, 7.78 s; under `O=[N+]([O-])c1ccc(-c2nc(-c3ccccc3)c(-c3ccccc3)[nH]2)cc1`, 5.82 s.

The next test relates to Mus musculus. Kind of test: Antinociceptive activity in ip dosed Swiss albino mouse assessed as latency time after 15 mins by tail flick method. In kind it is functional. Put shortly: as §2
As for `c1ccc(-c2nc(-c3ccccc3)c(-c3ccccc3)[nH]2)cc1`, the Activity stood at 4.13 s.
Still for that read-out and setting: the figure for `Clc1ccccc1-c1nc(-c2ccccc2)c(-c2ccccc2)[nH]1` is 4.14 s; for `Nc1ccc(-c2nc(-c3ccccc3)c(-c3ccccc3)[nH]2)cc1` it is 4.27 s.
On the same count and under the same terms, under `Cc1ccccc1-c1nc(-c2ccccc2)c(-c2ccccc2)[nH]1` stands 4.12 s; under `Clc1cccc(-c2nc(-c3ccccc3)c(-c3ccccc3)[nH]2)c1`, 4.12 s; under `O=[N+]([O-])c1ccc(-c2nc(-c3ccccc3)c(-c3ccccc3)[nH]2)cc1`, 4.14 s.

Another test has as its system Mus musculus. Nature of the test: Antinociceptive activity in ip dosed Swiss albino mouse assessed as latency time after 120 mins by hot plate method. In kind it is functional. Put shortly:
as §1
On to `c1ccc(-c2nc(-c3ccccc3)c(-c3ccccc3)[nH]2)cc1`, for which the Activity amounted to 6.1 s.
Consider `Clc1ccccc1-c1nc(-c2ccccc2)c(-c2ccccc2)[nH]1`, for which the Activity turned out to be 9.01 s.
On the same count and under the same terms, under `Nc1ccc(-c2nc(-c3ccccc3)c(-c3ccccc3)[nH]2)cc1` stands 10.08 s; under `Cc1ccccc1-c1nc(-c2ccccc2)c(-c2ccccc2)[nH]1`, 5.79 s; under `Clc1cccc(-c2nc(-c3ccccc3)c(-c3ccccc3)[nH]2)c1`, 8.91 s.
Consider `O=[N+]([O-])c1ccc(-c2nc(-c3ccccc3)c(-c3ccccc3)[nH]2)cc1`, for which the Activity is 5.83 s.

In another test the test system is Mus musculus. Nature of the test: Antinociceptive activity in ip dosed Swiss albino mouse assessed as latency time after 15 mins by hot plate method. In kind it is functional. Summed up:
as §1
As to `c1ccc(-c2nc(-c3ccccc3)c(-c3ccccc3)[nH]2)cc1`, the Activity was determined as 4.58 s.
Consider `Clc1ccccc1-c1nc(-c2ccccc2)c(-c2ccccc2)[nH]1`, for which the Activity is given as 4.62 s.
Take `Nc1ccc(-c2nc(-c3ccccc3)c(-c3ccccc3)[nH]2)cc1`: the Activity was determined as 4.69 s.
Consider `Cc1ccccc1-c1nc(-c2ccccc2)c(-c2ccccc2)[nH]1`, for which the Activity is on record as 4.55 s.
Still for that read-out and setting: under `Clc1cccc(-c2nc(-c3ccccc3)c(-c3ccccc3)[nH]2)c1` stands 5.14 s.
Same read-out and setting: under `O=[N+]([O-])c1ccc(-c2nc(-c3ccccc3)c(-c3ccccc3)[nH]2)cc1` stands 4.6 s.

A further test has as its system Mus musculus. Kind of test: Antinociceptive activity in ip dosed Swiss albino mouse assessed as latency time by tail flick method. In kind it is functional. Put shortly: as §2
Regarding `c1ccc(-c2nc(-c3ccccc3)c(-c3ccccc3)[nH]2)cc1`, the Activity was found to be 4.13 s.
On the same count and under the same terms, the figure for `Clc1ccccc1-c1nc(-c2ccccc2)c(-c2ccccc2)[nH]1` is 4.2 s; for `Nc1ccc(-c2nc(-c3ccccc3)c(-c3ccccc3)[nH]2)cc1` it is 4.22 s.
The same measure, in the same setting: under `Cc1ccccc1-c1nc(-c2ccccc2)c(-c2ccccc2)[nH]1` stands 4.11 s.
Turning to `Clc1cccc(-c2nc(-c3ccccc3)c(-c3ccccc3)[nH]2)c1`, the Activity came to 4.12 s.
The same measure, in the same setting: under `O=[N+]([O-])c1ccc(-c2nc(-c3ccccc3)c(-c3ccccc3)[nH]2)cc1` stands 4.13 s.

In a further test the test system is Mus musculus. Kind of test: Antinociceptive activity in ip dosed Swiss albino mouse assessed as latency time after 60 mins by tail flick method. In kind it is functional. Put shortly:
as §2
On to `c1ccc(-c2nc(-c3ccccc3)c(-c3ccccc3)[nH]2)cc1`, for which the Activity came to 5.12 s.
The same measure, in the same setting: the figure for `Clc1ccccc1-c1nc(-c2ccccc2)c(-c2ccccc2)[nH]1` is 7.27 s.
Take `Nc1ccc(-c2nc(-c3ccccc3)c(-c3ccccc3)[nH]2)cc1`: the Activity came out at 7.77 s.
Regarding `Cc1ccccc1-c1nc(-c2ccccc2)c(-c2ccccc2)[nH]1`, the Activity came to 4.98 s.
As to `Clc1cccc(-c2nc(-c3ccccc3)c(-c3ccccc3)[nH]2)c1`, the Activity turned out to be 6.89 s.
Still for that read-out and setting: the figure for `O=[N+]([O-])c1ccc(-c2nc(-c3ccccc3)c(-c3ccccc3)[nH]2)cc1` is 5.12 s.

A further test deals with Mus musculus. Nature of the test: Antinociceptive activity in ip dosed Swiss albino mouse assessed as latency time after 30 mins by tail flick method. In kind it is functional. Put shortly: as §2
As for `c1ccc(-c2nc(-c3ccccc3)c(-c3ccccc3)[nH]2)cc1`, the Activity was found to be 4.67 s.
Same read-out and setting: under `Clc1ccccc1-c1nc(-c2ccccc2)c(-c2ccccc2)[nH]1` stands 5.78 s; under `Nc1ccc(-c2nc(-c3ccccc3)c(-c3ccccc3)[nH]2)cc1`, 6.18 s.
`Cc1ccccc1-c1nc(-c2ccccc2)c(-c2ccccc2)[nH]1`: the Activity is given as 4.52 s.
Still for that read-out and setting: under `Clc1cccc(-c2nc(-c3ccccc3)c(-c3ccccc3)[nH]2)c1` stands 4.98 s; under `O=[N+]([O-])c1ccc(-c2nc(-c3ccccc3)c(-c3ccccc3)[nH]2)cc1`, 5.09 s.

The next test relates to Rattus norvegicus. Nature of the test: Antiinflammatory activity assessed as reduction of carrageenan-induced paw volume in intraperitoneally dosed Wistar rat after 3 hrs. On the set-up: scale not given: the % may be the effect or the level left. In kind it is functional. Put shortly: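 Wistar rats of either sex (120–150 g) were dosed ip with compounds at 9.5–12.58 mg/kg in 0.2% Tween suspension. After 1 h, 0.05 ml of 1.0% w/v carrageenan in 0.9% NaCl was injected into the left hind paw. Paw volume was measured by mercury-displacement plethysmometry before injection and at 1, 2 and 3 h. Percent inhibition of the 3 h swelling was calculated.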
Consider `c1ccc(-c2nc(-c3ccccc3)c(-c3ccccc3)[nH]2)cc1`, for which the Activity is listed as 30.24%.
On the same count and under the same terms, the figure for `Clc1ccccc1-c1nc(-c2ccccc2)c(-c2ccccc2)[nH]1` is 62.8%.
For the compound `Nc1ccc(-c2nc(-c3ccccc3)c(-c3ccccc3)[nH]2)cc1`, the Activity is given as 81.4%.
Still for that read-out and setting: the figure for `Cc1ccccc1-c1nc(-c2ccccc2)c(-c2ccccc2)[nH]1` is 18.61%; for `Clc1cccc(-c2nc(-c3ccccc3)c(-c3ccccc3)[nH]2)c1` it is 55.82%; for `O=[N+]([O-])c1ccc(-c2nc(-c3ccccc3)c(-c3ccccc3)[nH]2)cc1` it is 25.59%.
